Here are results for two molecules from ChEMBL document CHEMBL1649483, “Molecular analysis of the gyrA and gyrB quinolone resistance-determining regions of fluoroquinolone-resistant Clostridium difficile mutants selected in vitro” (2009).

Values after ≈ are worked out from the molar mass of the structure shown. Bounds are passed on as bounds.

Common to all, as to assay type: functional
Assay [1] concerns Clostridioides difficile. Briefly: Antimicrobial activity against Clostridium difficile A422b selected after 2 ug/ml of moxifloxacin by Etest method. Summed up:
(§1)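 Stable in vitro-selected mutant tested for gatifloxacin susceptibility by Etest, per the manufacturer's instructions, with an 8 μg/ml breakpoint. For selection, the parent was grown in antibiotic-free brain heart infusion (BHI) for 24 h at 35°C under anaerobic conditions. […] Later steps used double the MIC. Stability was confirmed by three subcultures.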

In assay [2] the test system is Clostridioides difficile. As to the kind of experiment: Antimicrobial activity against Clostridium difficile C253d selected after 4 ug/ml of moxifloxacin by Etest method.
For assay [3], the system named is Clostridioides difficile. Briefly: Antimicrobial activity against Clostridium difficile BI2C selected after 4 ug/ml of levofloxacin by Etest method. Summed up:
as §1

In assay [4] the test system is Clostridioides difficile. Briefly: Antimicrobial activity against Clostridium difficile CD5a harboring GyrB Ser416Ala mutant gene selected after 2 ug/ml of moxifloxacin by Etest method.
Assay [5] relates to Clostridioides difficile. As to the kind of experiment: Antimicrobial activity against Clostridium difficile CD5E harboring GyrB Ser416Ala mutant gene selected after 8 ug/ml of levofloxacin by Etest method.
Assay [6] has as its system Clostridioides difficile. Briefly: Antimicrobial activity against Clostridium difficile C253h harboring GyrA Ala118Ser mutant gene selected after 8 ug/ml of moxifloxacin by Etest method.
In assay [7] the test system is Clostridioides difficile. As to the kind of experiment: Antimicrobial activity against Clostridium difficile A422D harboring GyrB Leu451Phe mutant gene selected after 8 ug/ml of levofloxacin by Etest method. Summed up:
as §1

Assay [8] concerns Clostridioides difficile. Briefly: Antimicrobial activity against Clostridium difficile 630D harboring GyrA Ala118Val mutant gene selected after 8 ug/ml of levofloxacin by Etest method. Summed up:
as §1

Assay [9] has as its system Clostridioides difficile. Briefly: Antimicrobial activity against Clostridium difficile CD5e harboring GyrB Ser416Ala mutant gene selected after 4 ug/ml of moxifloxacin by Etest method.
Assay [10] deals with Clostridioides difficile. Briefly: Antimicrobial activity against Clostridium difficile A422e selected after 4 ug/ml of moxifloxacin by Etest method. Summed up: as §1
Assay [11] relates to Clostridioides difficile. Briefly: Antimicrobial activity against Clostridium difficile A422 expressing tcdA and tcdB gene by Etest method. The essentials:
(§2)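 Parent clinical or nontoxigenic isolate tested for gatifloxacin susceptibility by Etest, run per the manufacturer's instructions; a fluoroquinolone breakpoint of 8 μg/ml was applied.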

Assay [12] concerns Clostridioides difficile. As to the kind of experiment: Antimicrobial activity against Clostridium difficile BI2 by Etest method. Summed up: as §2
In assay [13] the test system is Clostridioides difficile. Briefly: Antimicrobial activity against Clostridium difficile BI2b harboring GyrB Arg447Lys mutant gene selected after 2 ug/ml of moxifloxacin by Etest method. Summed up: as §1
In assay [14] the test system is Clostridioides difficile. Briefly: Antimicrobial activity against Clostridium difficile C253 expressing tcdA and tcdB gene by Etest method. Summed up:
as §2

The subject of assay [15] is Clostridioides difficile. Briefly: Antimicrobial activity against Clostridium difficile C253D selected after 8 ug/ml of levofloxacin by Etest method.
Assay [16] concerns Clostridioides difficile. Briefly: Antimicrobial activity against Clostridium difficile C253F selected after 8 ug/ml of levofloxacin by Etest method.
The subject of assay [17] is Clostridioides difficile. Briefly: Antimicrobial activity against Clostridium difficile 630c selected after 2 ug/ml of moxifloxacin by Etest method. The essentials: as §1
Assay [18] concerns Clostridioides difficile. Briefly: Antimicrobial activity against Clostridium difficile C253i harboring GyrA Ala118Ser mutant gene selected after 8 ug/ml of moxifloxacin by Etest method.
For assay [19], the system named is Clostridioides difficile. Briefly: Antimicrobial activity against Clostridium difficile A422E harboring GyrB Leu451Phe mutant gene selected after 8 ug/ml of levofloxacin by Etest method. The essentials:
as §1

The subject of assay [20] is Clostridioides difficile. As to the kind of experiment: Antimicrobial activity against Clostridium difficile A422h harboring GyrA Asp81Asn mutant gene selected after 8 ug/ml of moxifloxacin by Etest method. Summed up:
as §1

Assay [21] concerns Clostridioides difficile. As to the kind of experiment: Antimicrobial activity against Clostridium difficile BI2E harboring GyrB Glu466Lys mutant gene selected after 8 ug/ml of levofloxacin by Etest method. The essentials: as §1
Assay [22] deals with Clostridioides difficile. As to the kind of experiment: Antimicrobial activity against Clostridium difficile CD5D harboring GyrB Ser416Ala mutant gene selected after 8 ug/ml of levofloxacin by Etest method.
The subject of assay [23] is Clostridioides difficile. Briefly: Antimicrobial activity against Clostridium difficile CD5h harboring GyrA Ala92Glu and GyrB Ser416Ala mutant genes selected after 8 ug/ml of moxifloxacin by agar dilution method. Background: In agar dilution, organisms are placed on agar that contains the substance at set levels.
For assay [24], the system named is Clostridioides difficile. As to the kind of experiment: Antimicrobial activity against Clostridium difficile BI2c harboring GyrB Arg447Lys mutant gene selected after 2 ug/ml of moxifloxacin by agar dilution method.
For assay [25], the system named is Clostridioides difficile. Briefly: Antimicrobial activity against Clostridium difficile C253F selected after 8 ug/ml of levofloxacin by agar dilution method.
Assay [26] relates to Clostridioides difficile. Briefly: Antimicrobial activity against Clostridium difficile BI2f harboring GyrB Arg447Lys and Asp426Asn mutant gene selected after 32 ug/ml of moxifloxacin by agar dilution method.
In assay [27] the test system is Clostridioides difficile. Briefly: Antimicrobial activity against Clostridium difficile A422c selected after 2 ug/ml of moxifloxacin by agar dilution method.
The test system of assay [28] is Clostridioides difficile. As to the kind of experiment: Antimicrobial activity against Clostridium difficile CD5f harboring GyrB Ser416Ala mutant gene selected after 4 ug/ml of moxifloxacin by agar dilution method.
Assay [29] relates to Clostridioides difficile. Briefly: Antimicrobial activity against Clostridium difficile A422H harboring GyrA Thr82Ile and GyrB Leu451Phe mutant genes selected after 8 ug/ml of levofloxacin by agar dilution method.
The test system of assay [30] is Clostridioides difficile. As to the kind of experiment: Antimicrobial activity against Clostridium difficile A422 expressing tcdA and tcdB gene by agar dilution method.
The subject of assay [31] is Clostridioides difficile. Briefly: Antimicrobial activity against Clostridium difficile BI2b harboring GyrB Arg447Lys mutant gene selected after 2 ug/ml of moxifloxacin by agar dilution method.
The test system of assay [32] is Clostridioides difficile. As to the kind of experiment: Antimicrobial activity against Clostridium difficile A422i harboring GyrA Asp81Asn mutant gene selected after 8 ug/ml of moxifloxacin by agar dilution method.
Assay [33] relates to Clostridioides difficile. Briefly: Antimicrobial activity against Clostridium difficile BI2E harboring GyrB Glu466Lys mutant gene selected after 8 ug/ml of levofloxacin by agar dilution method.
For assay [34], the system named is Clostridioides difficile. As to the kind of experiment: Antimicrobial activity against Clostridium difficile C253g harboring GyrA Ala118Ser mutant gene selected after 8 ug/ml of moxifloxacin by agar dilution method.
Assay [35] has as its system Clostridioides difficile. As to the kind of experiment: Antimicrobial activity against Clostridium difficile CD5C harboring GyrB Ser416Ala mutant gene selected after 4 ug/ml of levofloxacin by agar dilution method.
The subject of assay [36] is Clostridioides difficile. Briefly: Antimicrobial activity against Clostridium difficile A422f selected after 4 ug/ml of moxifloxacin by agar dilution method.
The subject of assay [37] is Clostridioides difficile. Briefly: Antimicrobial activity against Clostridium difficile 630i harboring GyrB […] mutant gene selected after 8 ug/ml of moxifloxacin by agar dilution method.
Assay [38] relates to Clostridioides difficile. As to the kind of experiment: Antimicrobial activity against Clostridium difficile C253d selected after 4 ug/ml of moxifloxacin by agar dilution method.
The subject of assay [39] is Clostridioides difficile. Briefly: Antimicrobial activity against Clostridium difficile C253A selected after 4 ug/ml of levofloxacin by agar dilution method.
The subject of assay [40] is Clostridioides difficile. Briefly: Antimicrobial activity against Clostridium difficile C253 expressing tcdA and tcdB gene by agar dilution method.
The test system of assay [41] is Clostridioides difficile. As to the kind of experiment: Antimicrobial activity against Clostridium difficile 630 expressing tcdA and tcdB gene by agar dilution method.
The subject of assay [42] is Clostridioides difficile. As to the kind of experiment: Antimicrobial activity against Clostridium difficile BI2C selected after 4 ug/ml of levofloxacin by agar dilution method.
Assay [43] deals with Clostridioides difficile. Briefly: Antimicrobial activity against Clostridium difficile A422g harboring GyrA Asp81Asn mutant gene selected after 8 ug/ml of moxifloxacin by agar dilution method.

On to `COc1c(N2CCNC(C)C2)c(F)cc2c(=O)c(C(=O)O)cn(C3CC3)c12` (stereo not drawn) [GATIFLOXACIN], for which the MIC with Clostridioides difficile [1] is 1.5 µg/mL; in the assay on Clostridioides difficile [2], 1 µg/mL; in the assay on Clostridioides difficile [3] it was 2 µg/mL; with Clostridioides difficile [4], 0.75 µg/mL; in the assay on Clostridioides difficile [5], 2 µg/mL; with Clostridioides difficile [6], 8 µg/mL. The MIC amounted to 2 µg/mL in the assay with Clostridioides difficile [7]; 3 µg/mL in the assay with Clostridioides difficile [8]; 0.75 µg/mL in the assay on Clostridioides difficile [9]; 1.5 µg/mL with Clostridioides difficile [10]; 0.75 µg/mL (≈ 2 µM) against Clostridioides difficile [11]; 0.75 µg/mL (≈ 2 µM) against Clostridioides difficile [12]. Further, the MIC in the assay on Clostridioides difficile [13] was 1.5 µg/mL; in the assay on Clostridioides difficile [14], 0.5 µg/mL (≈ 1.33 µM); in the assay with Clostridioides difficile [15] it was 1 µg/mL; in the assay on Clostridioides difficile [16], 1 µg/mL; with Clostridioides difficile [17], 0.75 µg/mL; in the assay on Clostridioides difficile [18], 8 µg/mL. The MIC in the assay on Clostridioides difficile [19] was 2 µg/mL; in the assay on Clostridioides difficile [20], at least 32 µg/mL; in the assay with Clostridioides difficile [21], at least 32 µg/mL; in the assay on Clostridioides difficile [22], 2 µg/mL.
As to `C[C@H]1COc2c(N3CCN(C)CC3)c(F)cc3c(=O)c(C(=O)O)cn1c23.C[C@H]1COc2c(N3CCN(C)CC3)c(F)cc3c(=O)c(C(=O)O)cn1c23.O` [LEVOFLOXACIN], the minimum inhibitory concentration (MIC) in the assay on Clostridioides difficile [23] is 16 µg/mL; in the assay with Clostridioides difficile [24], 8 µg/mL; in the assay with Clostridioides difficile [25] it was 2 µg/mL; with Clostridioides difficile [26] it was 64 µg/mL; in the assay with Clostridioides difficile [27], 4 µg/mL; in the assay on Clostridioides difficile [28], 2 µg/mL. For the same molecule, the MIC is 64 µg/mL in the assay on Clostridioides difficile [29]; 2 µg/mL against Clostridioides difficile [30]; 8 µg/mL in the assay with Clostridioides difficile [31]; 64 µg/mL with Clostridioides difficile [32]; 16 µg/mL in the assay on Clostridioides difficile [33]; 64 µg/mL with Clostridioides difficile [34]. Moreover, the MIC with Clostridioides difficile [35] worked out at 1 µg/mL; in the assay with Clostridioides difficile [36], 4 µg/mL; in the assay on Clostridioides difficile [37], 64 µg/mL; in the assay with Clostridioides difficile [38], 4 µg/mL; in the assay on Clostridioides difficile [39] it was 1 µg/mL; with Clostridioides difficile [40], 2 µg/mL. In addition, the MIC in the assay on Clostridioides difficile [41] is 2 µg/mL; with Clostridioides difficile [42], 1 µg/mL; with Clostridioides difficile [43], 64 µg/mL.

For orientation: MIC means the smallest concentration in the dilution series that meets the test's criterion for growth inhibition.
